Compound activity from PubChem BioAssay.
This is a sample that favours compounds with a hit; in the whole collection about 0.95% have one here.
p97 inhibitor: human p97 ATPase inhibition | recombinant p97 ATPase, Kinase-Glo ATP luminescence, 3 h | inhibition, % at 8 µM | 220,000 compounds, 0.42% hits | P55072 | AID 1481; in the data active = inhibition above about 15%;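 note: 0% = DMSO vehicle and 100% = wells lacking enzyme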
Target sequence (P55072 whole entry, looked up): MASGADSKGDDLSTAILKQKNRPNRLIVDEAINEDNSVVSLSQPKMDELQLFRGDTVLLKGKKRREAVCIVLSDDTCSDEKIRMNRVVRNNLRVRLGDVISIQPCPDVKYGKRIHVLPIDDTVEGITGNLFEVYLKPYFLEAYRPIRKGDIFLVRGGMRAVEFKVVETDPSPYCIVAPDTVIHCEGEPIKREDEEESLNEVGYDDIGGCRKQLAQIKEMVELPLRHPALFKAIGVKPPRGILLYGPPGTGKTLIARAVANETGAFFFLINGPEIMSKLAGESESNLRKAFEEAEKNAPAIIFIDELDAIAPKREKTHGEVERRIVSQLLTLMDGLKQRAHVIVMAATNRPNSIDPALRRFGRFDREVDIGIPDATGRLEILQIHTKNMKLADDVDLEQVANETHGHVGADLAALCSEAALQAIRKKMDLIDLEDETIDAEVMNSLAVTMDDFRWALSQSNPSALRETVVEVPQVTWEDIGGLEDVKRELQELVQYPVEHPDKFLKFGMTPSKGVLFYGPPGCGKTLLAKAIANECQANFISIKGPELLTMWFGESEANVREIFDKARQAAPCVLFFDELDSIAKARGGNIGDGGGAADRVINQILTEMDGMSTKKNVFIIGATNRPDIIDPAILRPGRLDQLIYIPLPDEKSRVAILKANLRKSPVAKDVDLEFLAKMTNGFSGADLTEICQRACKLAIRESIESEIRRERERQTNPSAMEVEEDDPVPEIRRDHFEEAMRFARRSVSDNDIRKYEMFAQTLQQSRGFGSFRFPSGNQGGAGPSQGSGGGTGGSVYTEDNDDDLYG
Diaphorase inh: counter-screen for diaphorase-based assays: diaphorase inhibitors and chemical oxidizers; inhibition, % at 20 µM; 190,000 compounds, 0.69% hits; AID 1217; diaphorase resazurin-to-resorufin fluorescence, NADH, 16 min; bacterial (C. kluyveri) enzyme, not human;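 active = primary screen inhibition at 20 µM above a set limit, cut at about 50% in these data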;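 note: plate controls were DMSO with full reaction for no effect and wells lacking NADH for full effect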
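Test system: Clostridium kluyveri diaphorase enzyme / Quantity: diaphorase at 0.14 U/mL in enzyme working solution / Incubation: 16-min room-temperature incubation before reading / Benchmarks: NADH-free wells as positive control, DMSO-only neutral wells / Signal: resorufin fluorescence 544/590 nm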
HKDC1 inh: inhibitors of human hexokinase HKDC1; Q2TB90; recombinant HKDC1, G6PDH/diaphorase resazurin coupled fluorescence; AID 493160; inhibition, % at 20 µM; 340,000 compounds, 0.16% hits;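 active = inhibition above about 35% when tested at 20 µM, limit read from the data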;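 note: plate controls were DMSO wells with enzyme for no effect and DMSO wells lacking enzyme for full effect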
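Test system: HK5 enzyme. Quantity: 5 µg/mL HK5 final. Reagent: glucose and ATP substrates. Schedule: 90 min reaction incubation at room temperature, dark. Technique: resazurin-to-resorufin fluorescence via G6PDH and diaphorase coupling, 525/613 nm. Control set: DMSO wells with and without enzyme mix.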
SUMO HTRF inh: SUMOylation inhibition | P63279 | HTRF SUMOylation assay, SAE1/SAE2 + UBC9, in vitro | inhibition, % at 35 µM | 290,000 compounds, 0.36% hits; in the data active = inhibition above about 50%, passing the limit was not always enough; inconclusive = no clear call, values can overlap the other calls
G6PDH CS: counter-screen for G6PDH assay hits: L. mesenteroides G6PDH inhibition. Purified L. mesenteroides G6PDH, diaphorase/resazurin coupled fluorescence, 45 min. inhibition, % at 5 µM. 200,000 compounds, 0.12% hits. AID 1020; in the data active = inhibition above about 50%
* hit, by the source's call; u = inconclusive; x = no result shown.

SMILES	p97 inhibitor	Diaphorase inh	HKDC1 inh	SUMO HTRF inh	G6PDH CS
CCN(C(=S)Nc1cccnc1)c1cccc2ccccc12	1	34	-5	100*	3
COc1cc2[nH]c(=O)n(C3CCCCC3)c(=O)c2cc1OC	-1	16	-4	11	8
CCN(CC)C(=O)CSc1nc2c(sc(=S)n2-c2ccccc2)c(=O)n1Cc1ccco1	3	51*	4	14	-2
COc1cc2cc(C)c(Br)c(OC)c2cc1OC	x	x	7	x	x
O=C1NN(c2ccc(Cl)cc2)C(=O)/C1=C\c1ccc(-c2cccc(C(=O)O)c2)o1	7	53*	11	32	6
CCN(CC)C(=O)CSc1nc2c(sc(=S)n2CC)c(=O)n1-c1ccccc1	-4	22	-8	6	4
Cc1ccccc1NC(=O)CSc1nnc(-c2ccco2)c(-c2ccco2)n1	4	49	15	65*	31
CCCC(=O)C1=C(O)C(C(=O)OC)C(C)(C)CC1=Nc1ccc(N)cc1 (centres undefined)	-6	14	-6	21	3
O=C(CCl)Nc1cn(-c2ccccc2)nc1-c1ccccc1	15*	23	2	-11	-4
O=C(NC(=S)NCc1cccnc1)c1cccc2ccccc12	8	16	-3	1	7
COc1ccc(C2=NS(=O)(=O)N(C)C(C(=O)NC3CCCCC3)=C2)cc1OC	x	x	1	21	x
Nc1ccc(N2CCCCCC2)cc1	0	41	x	62*	26
C(=Nc1cccc2c(N=Cc3ccco3)cccc12)c1ccco1	4	81*	-7	u	11
O=C(NC1(O)C(=O)c2ccccc2C1=O)c1ccccc1	9	18	-17	84*	-19
Cc1ccc(-n2c(SCC(=O)Nc3ccc(Cl)cc3)nc(O)cc2=O)cc1	x	x	-2	0	x
Cc1ccc(-c2csc(NCCn3c(C)nc4cc(C(F)(F)F)ccc43)n2)cc1	x	x	2	x	x
CC(C)n1c(SCC(=O)N2c3ccccc3CCc3ccccc32)nc2c1c(=O)n(C)c(=O)n2C	3	x	x	x	x
O=C(CCc1ccc(S(=O)(=O)N2CCOCC2)cc1)N/N=C/c1ccc(O)c(O)c1O	5	71*	23	20	10
O=c1[nH]c2ccc(N=Cc3c(O)ccc4cc(Br)ccc34)cc2[nH]1	3	55*	8	48	8
Cc1c2cnn(CC(=O)Nc3c(F)c(F)cc(F)c3F)c(=O)c2c(C)n1Cc1ccccc1F	2	23	6	62*	11
CCn1c2ccccc2c2cc(/C=N/n3cn[nH]c3=S)ccc21	4	62*	4	-22	3
O=C1N[C@@H](Cc2c[nH]c3ccccc23)C(=O)N[C@H]1Cc1ccccc1	x	x	2	x	x
CN1CCN(c2nc3ccccc3nc2C(C#N)S(=O)(=O)c2ccccc2)CC1 (centres undefined)	5	x	3	11	x
N#Cc1c(=O)c2nc(NCc3ccccc3)ncc2n2ccccc12	8	24	10	51*	-2
Nc1ccc2nc3c(=O)n(CCc4ccccc4)c(=O)[nH]c3nc2c1	7	x	21	68*	x
SMILES	p97 inhibitor	Diaphorase inh	HKDC1 inh	SUMO HTRF inh	G6PDH CS
O=C(CNC(=O)c1cccc(F)c1)N/N=C/c1ccc(O)c([N+](=O)[O-])c1	-3	12	10	3	-12
C/C(=N\Nc1ccc(C(=O)O)cc1)c1ccc(-n2ccnc2)cc1	2	22	1	17	4
S=c1[nH]ncn1/N=C/c1ccc(Br)cc1	6	42	10	34	0
N#CCCN(C(=O)COC(=O)c1cc(S(=O)(=O)N2CCOCC2)ccc1Cl)c1ccc(F)cc1	x	x	0	x	x
COc1ccc(NC(=S)Nc2cccc3cnccc23)cc1	2	56*	1	94*	30
COc1cc(-c2nnc(CSc3nnc(Nc4ccc(C(C)C)cc4)s3)o2)cc(OC)c1OC	5	10	-6	-8	-16
N#Cc1ccc(OCC(O)CN2CCN(c3ncc(C(F)(F)F)cc3Cl)CC2)cc1 (centres undefined)	x	x	4	-15	x
Cc1ccc(C)c(S(=O)(=O)C(C#N)c2nc3ccccc3nc2N2CCOCC2)c1 (centres undefined)	0	11	5	60	9
CC(=O)c1cccc(NC(=O)CCn2c(=O)oc3ccccc32)c1	x	x	-4	7	x
COc1ccc(N(CCCN2C(=O)c3cccc4cccc(c34)C2=O)C(=O)c2cccc(OC)c2)cc1	1	56*	30	-12	-24
Cc1ccc2c(c1)nnn2C1CCN(C(=O)NCc2ccccc2)CC1	1	-17	3	-9	11
COc1ccc(CC(=O)OCC(=O)NCc2ccccc2Cl)cc1OC	6	6	5	-11	4
Cc1ccc(-c2ccnc(=S)[nH]2)cc1	0	67*	-3	28	-1
COc1ccc(O)c(N)c1	12	62*	x	u	42
Cc1nn(-c2ccccc2)c(Cl)c1/C=N/Nc1ccc(S(=O)(=O)Nc2ccccc2C(=O)O)cc1[N+](=O)[O-]	-15	28	-1	62*	9
CCNC1=C(Cl)C(=O)c2ccccc2C1=O	1	22	-3	10	37
CCOC(=O)c1nn(-c2ccccc2Cl)c(=O)cc1OCC(=O)Nc1cccc(OC)c1	x	x	-1	x	x
COc1ccc(S(=O)(=O)Nc2ccc(O)c(Sc3ncn[nH]3)c2)cc1	-3	15	-6	11	4
O=C(CCNS(=O)(=O)c1ccccc1F)OCc1ccccc1Cl	x	x	1	x	x
CCOC(=O)c1c(C)oc2c1c(C(c1ccncc1)N1CCOCC1)c(O)c1ccccc12 (centres undefined)	1	21	13	18	-31
Cc1cc(C)c(S(=O)(=O)Nc2ccc(O)cc2)cc1C	-6	11	-1	14	4
CCCc1cc(=O)oc2cc(OCC(=O)NCC3CCC(C(=O)O)CC3)ccc12 (centres undefined)	x	x	7	-9	x
O=C(Cn1cnc2ccccc21)Nc1ccc2c(c1)OCCCO2	x	x	3	x	x
COC(=O)Nc1cccn(Cc2c(Cl)cccc2Cl)c1=O	3	51*	5	8	12
Brc1ccc(C2Nc3cccc4cccc(c34)N2)o1	2	85*	12	92	36
SMILES	p97 inhibitor	Diaphorase inh	HKDC1 inh	SUMO HTRF inh	G6PDH CS
CCOc1cc(CNc2ccc3cn[nH]c3c2)ccc1OC	5	57*	15	27	33
CCOc1ccc(C2Nc3cccc4cccc(c34)N2)cc1OC	3	65*	4	54	13
COc1ccccc1N1CSC2=C(C#N)C(c3ccc(SC)cc3)CC(=O)N2C1 (centres undefined)	5	65*	32	33	35
COc1ccccc1C(=O)Nc1ccnn1C1CCN(C/C=C/c2ccc(F)cc2)CC1	x	x	-1	12	x
COc1ccc(C2Nc3cccc4cccc(c34)N2)cc1	5	52*	8	18	12
ClCC1=Nc2cccc3cccc(c23)N1	15*	x	x	11	x
